From ChEMBL document CHEMBL1909534, “Solvent-free, microwave assisted Knoevenagel condensation of novel 2,5-disubstituted indole analogues and their biological evaluation” (Eur J Med Chem, 2011)
pIC50: −log10 of the molar value. Active and inactive are the calls of the source. No cut-off for these calls is given here.

Experiments:
[1] = system: Radical scavenging activity; test: Antioxidant activity assessed as DPPH free radical scavenging activity after 20 mins; type: functional
Outline: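 DPPH method: samples at 10, 50 and 100 μg/100 μl made up to 100 μl with MeOH, mixed with 5 mL 0.1 mM methanolic DPPH, shaken, left 20 min at 27 °C; A517 read against control without sample. % scavenging = (control OD − sample OD)/control OD × 100. BHA as standard.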

[2] = Antioxidant activity assessed as equivalents of ascorbic acid at 10 to 500 ug after 90 mins; type: functional
Outline: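 Phosphomolybdenum method: 10, 50 and 500 μg samples mixed with 1.9 mL reagent (0.6 M sulfuric acid, 28 mM sodium phosphate, 4 mM ammonium molybdate), held 90 min at 95 °C, cooled, A695 read against blank. Values are μg ascorbic acid equivalents per mg, taken from an ascorbic acid standard curve.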

[3] = Antioxidant activity assessed as ferric ion reducing ability at after 20 mins by spectrophotometric analysis; type: functional
Outline: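 10, 50 and 500 μg samples in 2.5 mL 200 mmol/L sodium phosphate pH 6.6 plus 2.5 mL 1% potassium ferricyanide, 20 min at 50 °C. Then 2.5 mL 10% TCA added; 5 mL of this mixed with 5 mL water and 1 mL 0.1% FeCl3, and A700 read. BHA as standard.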

[4] = system: A549; test: Cytotoxicity against human A549 cells by MTT assay; type: functional, cell-based
Outline: (§1)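 Cells grown in RPMI 1640 with 10% FCS, penicillin 100 U/mL and streptomycin 100 μg/mL at 37 °C, 5% CO₂. Seeded at 1 × 10⁵ cells/well. Compounds diluted in DMSO, tested at 0–100 µg/mL. Viability read by MTT kit, with medium-only wells as control. IC50 derived by non-linear regression from three independent experiments.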

[5] = system: HEp-2; test: Cytotoxicity against human Hep2 cells by MTT assay; type: functional, cell-based; outline: as §1
[6] = system: HeLa; test: Cytotoxicity against human HeLa cells by MTT assay; type: functional, cell-based; outline: as §1

Structure (SMILES) | Activity [1] | Activity [2] | Activity [3] | pIC50 [4] | pIC50 [5] | pIC50 [6]
CC1=NNC(=O)/C1=C/c1c[nH]c2ccccc12 | Dose-dependent effect | Active | Dose-dependent effect | 5.47 | 5.92 | 4.48
O=C1NC(=O)/C(=C/c2c[nH]c3ccccc23)S1 | Dose-dependent effect | Active | Dose-dependent effect | 4.06 | < 4.00 | 4.22
Cc1ccc2[nH]c(-c3ccccc3)c(/C=C3\SC(=O)NC3=O)c2c1 | inactive | Active | Dose-dependent effect | < 4.00 | < 4.00 | < 4.00
O=C1NC(=O)C(=Cc2c(-c3ccccc3)[nH]c3ccc(Cl)cc23)C(=O)N1 | Dose-dependent effect | Active | Dose-dependent effect | 4.57 | < 4.00 | 4.52
O=C1NC(=S)NC(=O)C1=Cc1c[nH]c2ccccc12 | Dose-dependent effect | Active | Dose-dependent effect | 4.28 | < 4.00 | 4.20
Cc1ccc2[nH]c(-c3ccccc3)c(C=C3C(=O)NC(=S)NC3=O)c2c1 | inactive | Active | Dose-dependent effect | < 4.00 | < 4.00 | < 4.00
Cc1ccc2[nH]c(-c3ccccc3)c(C=C3C(=O)NC(=O)NC3=O)c2c1 | inactive | Active | Dose-dependent effect | < 4.00 | < 4.00 | < 4.00
O=C1NC(=S)NC(=O)C1=Cc1c(-c2ccccc2)[nH]c2ccc(Cl)cc12 | Dose-dependent effect | Active | Dose-dependent effect | 4.56 | 4.34 | 4.63
COc1cccc2c1C(=O)c1c(O)c3c(c(O)c1C2=O)C[C@@](O)(C(=O)CO)C[C@@H]3O[C@H]1C[C@H](N)[C@H](O)[C@H](C)O1 [DOXORUBICIN] |  |  |  | 6.15 | 5.06 | 6.15
CC1=NNC(=O)/C1=C/c1c(-c2ccccc2)[nH]c2ccc(Cl)cc12 | Dose-dependent effect | Active | Dose-dependent effect | 6.00 | 5.10 | 5.68
CC1=NNC(=O)/C1=C/c1c(-c2ccccc2)[nH]c2ccc(C)cc12 | inactive | Active | Dose-dependent effect | 5.11 | 4.58 | < 4.00
O=C1NC(=O)C(=Cc2c[nH]c3ccccc23)C(=O)N1 | Dose-dependent effect | Active | Dose-dependent effect | 4.11 | < 4.00 | 4.13
O=C1NC(=O)/C(=C/c2c(-c3ccccc3)[nH]c3ccc(Cl)cc23)S1 | Dose-dependent effect | Active | Dose-dependent effect | 5.35 | 4.92 | 5.15
